Reference: ChEMBL document CHEMBL2010769, “Synthesis and antiviral activity of 6-deoxycyclopropavir, a new prodrug of cyclopropavir” (Bioorg Med Chem, 2012)
Calls of active or inactive are those of the source. The rule behind the calls is not given here.

Key:
[1] = system: Cowpox virus; assay: Antiviral activity against Cowpox virus infected in HFF assessed as reduction in virus induced cytopathic effect at 100 uM; type: functional, organism-based
[2] = Cytotoxicity against human Akata cells; type: cell-based
[3] = system: Mus musculus; assay: Toxicity in BALB/c mouse assessed as body weight loss at 50 mg/kg, po qd for 5 days relative to control; type: organism-based; design: dose 50 mg/kg, route oral; settings: in vivo, 120 h
Method in brief: (§1)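 Uninfected female BALB/c mice, 3 weeks old, in groups of 5. Compound suspended in 0.4% carboxymethylcellulose and given orally in 0.2 mL once daily for 5 days at 50, 16.7 or 5.6 mg/kg. Mean group body weight tracked over days 1–5 plus day 6 recovery. Clinical signs (ruffled coat, behaviour) were observed. Comparison was with vehicle-treated or untreated mice.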

[4] = system: Mus musculus; assay: Toxicity in BALB/c mouse assessed as body weight loss at 16.7 mg/kg, po qd for 5 days relative to control; type: organism-based; design: dose 16.7 mg/kg, route oral; settings: in vivo, 120 h; method in brief: as §1
[5] = system: Mus musculus; assay: Toxicity in BALB/c mouse assessed as changes in behavior at 50 mg/kg, po qd for 5 days relative to control; type: organism-based; design: dose 50 mg/kg, route oral; settings: in vivo, 120 h; method in brief: as §1
[6] = system: Mus musculus; assay: Toxicity in BALB/c mouse assessed as changes in behavior at 16.7 mg/kg, po qd for 5 days relative to control; type: organism-based; design: dose 16.7 mg/kg, route oral; settings: in vivo, 120 h; method in brief: as §1
[7] = system: Mus musculus; assay: Toxicity in BALB/c mouse assessed as changes in behavior at 5.6 mg/kg, po qd for 5 days relative to control; type: organism-based; design: dose 5.6 mg/kg, route oral; settings: in vivo, 120 h; method in brief: as §1
[8] = system: Murid betaherpesvirus 1; assay: Antiviral activity against MCMV infected in BALB/c mouse assessed as decrease in virus-induced mortality at 50 mg/kg, po qd for 5 days administered 24 hrs after viral infection (reference value: 67%); type: functional; design: scale not given: the % may be the effect or the level left
Method in brief: (§2)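 Female BALB/c mice (3 weeks, 15/group) were inoculated ip with MCMV Smith at about LD90. Oral dosing of 0.2 mL in 0.4% CMC ran once daily for 5 days, starting 24 or 48 h post-inoculation. Mice were observed daily for 21 days. Mortality was compared with CMC placebo by Fisher's exact test.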

[9] = system: Murid betaherpesvirus 1; assay: Antiviral activity against MCMV infected in BALB/c mouse assessed as decrease in virus-induced mortality at 16.7 mg/kg, po qd for 5 days administered 24 hrs after viral infection (reference value: 67%); type: functional; design: scale not given: the % may be the effect or the level left; method in brief: as §2
[10] = system: Murid betaherpesvirus 1; assay: Antiviral activity against MCMV infected in BALB/c mouse assessed as decrease in virus-induced mortality at 50 mg/kg, po qd for 5 days administered 48 hrs after viral infection (reference value: 100%); type: functional; design: scale not given: the % may be the effect or the level left; method in brief: as §2
[11] = system: Murid betaherpesvirus 1; assay: Antiviral activity against MCMV infected in BALB/c mouse assessed as decrease in virus-induced mortality at 5.6 mg/kg, po qd for 5 days administered 48 hrs after viral infection (reference value: 100%); type: functional; design: scale not given: the % may be the effect or the level left; method in brief: as §2
[12] = system: Murid betaherpesvirus 1; assay: Antiviral activity against MCMV infected in BALB/c mouse assessed as decrease in virus-induced mean day of death at 5.6 mg/kg, po qd for 5 days administered 24 hrs after viral infection (reference value: 4.9 +/- 0.7 days); type: functional
[13] = system: Murid betaherpesvirus 1; assay: Antiviral activity against MCMV infected in BALB/c mouse assessed as decrease in virus-induced mean day of death at 50 mg/kg, po qd for 5 days administered 48 hrs after viral infection (reference value: 5.1 +/- 0.9 days); type: functional
[14] = system: Murid betaherpesvirus 1; assay: Antiviral activity against MCMV infected in BALB/c mouse assessed as decrease in virus-induced mean day of death at 16.7 mg/kg, po qd for 5 days administered 48 hrs after viral infection (reference value: 5.1 +/- 0.9 days); type: functional
[15] = system: Human betaherpesvirus 5; assay: Antiviral activity against HCMV Toledo infected in human thymus/liver tissue xenografted in SCID mouse assessed as mean log10 genome equivalents/animal at 12.5 mg/kg, po qd for 28 days by RT-PCR analysis (reference value: 3.73 +/- 0.784); type: functional, strain Toledo
[16] = system: Human betaherpesvirus 5; assay: Antiviral activity against HCMV Toledo infected in human thymus/liver tissue xenografted in SCID mouse assessed as mean log10 genome equivalents/animal at 12.5 mg/kg, po qd for 28 days measured on day 35 by RT-PCR analysis (reference value: 3.28 +/- 1.422); type: functional, strain Toledo
[17] = system: Human betaherpesvirus 5; assay: Antiviral activity against HCMV Toledo infected in human thymus/liver tissue xenografted in SCID mouse assessed as mean log10 genome equivalents/animal at 6.25 mg/kg, po qd for 14 days by RT-PCR analysis (reference value: 3.50 +/- 0.878); type: functional, strain Toledo
[18] = system: Human betaherpesvirus 5; assay: Antiviral activity against HCMV Toledo infected in human thymus/liver tissue xenografted in SCID mouse assessed as mean log10 genome equivalents/animal at 6.25 mg/kg, po qd for 21 days by RT-PCR analysis (reference value: 3.82 +/- 1.24); type: functional, strain Toledo
[19] = system: Human betaherpesvirus 5; assay: Antiviral activity against HCMV Toledo infected in human thymus/liver tissue xenografted in SCID mouse assessed as mean log10 genome equivalents/animal at 6.25 mg/kg, po qd for 28 days by RT-PCR analysis (reference value: 3.73 +/- 0.784); type: functional, strain Toledo
[20] = system: Human betaherpesvirus 5; assay: Antiviral activity against HCMV Toledo infected in human thymus/liver tissue xenografted in SCID mouse assessed as mean log10 genome equivalents/animal at 6.25 mg/kg, po qd for 28 days measured on day 35 by RT-PCR analysis (reference value: 3.28 +/- 1.422); type: functional, strain Toledo
[21] = system: Human betaherpesvirus 5; assay: Antiviral activity against HCMV Toledo infected in human thymus/liver tissue xenografted in SCID mouse assessed as decrease in viral infection at 12.5 mg/kg, po qd for 14 days by RT-PCR analysis (reference value: 92%); type: functional, strain Toledo; design: scale not given: the % may be the effect or the level left
[22] = system: Human betaherpesvirus 5; assay: Antiviral activity against HCMV Toledo infected in human thymus/liver tissue xenografted in SCID mouse assessed as decrease in viral infection at 12.5 mg/kg, po qd for 28 days measured on day 35 by RT-PCR analysis (reference value: 67%); type: functional, strain Toledo; design: scale not given: the % may be the effect or the level left
[23] = system: Human betaherpesvirus 5; assay: Antiviral activity against HCMV Toledo infected in human thymus/liver tissue xenografted in SCID mouse assessed as decrease in viral infection at 6.25 mg/kg, po qd for 14 days by RT-PCR analysis (reference value: 92%); type: functional, strain Toledo; design: scale not given: the % may be the effect or the level left
[24] = system: Human betaherpesvirus 5; assay: Antiviral activity against HCMV Toledo infected in human thymus/liver tissue xenografted in SCID mouse assessed as decrease in viral infection at 6.25 mg/kg, po qd for 28 days by RT-PCR analysis (reference value: 92%); type: functional, strain Toledo; design: scale not given: the % may be the effect or the level left
[25] = system: Human betaherpesvirus 5; assay: Antiviral activity against HCMV Towne infected in HFF by plaque reduction assay; type: functional, organism-based; settings: Human betaherpesvirus 5, Towne
Method in brief: (§3)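 HCMV work used human foreskin fibroblasts as primary cultures, propagated in MEM with 10% FBS and L-glutamine, with or without antibiotics.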

[26] = system: Human betaherpesvirus 5; assay: Antiviral activity against HCMV AD169 infected in HFF assessed as reduction in virus induced cytopathic effect; type: functional, organism-based; settings: Human betaherpesvirus 5, AD169; method in brief: as §3
[27] = system: Human alphaherpesvirus 1; assay: Antiviral activity against HSV1 infected in HFF assessed as reduction in virus induced cytopathic effect; type: functional, organism-based
[28] = system: Human alphaherpesvirus 2; assay: Antiviral activity against HSV2 infected in HFF assessed as reduction in virus induced cytopathic effect; type: functional, organism-based
[29] = system: Human alphaherpesvirus 3; assay: Antiviral activity against VZV infected in HFF assessed as reduction in virus induced cytopathic effect; type: functional, organism-based

Nc1ncc2ncn(/C=C3/CC3(CO)CO)c2n1
Activity [1]: inactive
CC50 [2]: 71 µM
Activity [3]: 17%
Activity [4]: Non-toxic
Activity [5]: Non-toxic
Activity [6]: Non-toxic
Activity [7]: Non-toxic
Activity [8]: 47%
Activity [9]: 0%
Activity [10]: 67%
Activity [11]: 0%
Activity [12]: 6 days
Activity [13]: 11.9 days
Activity [14]: 7 days
Activity [15]: 2.76
Activity [16]: 2.69
Activity [17]: 3.9
Activity [18]: 3.14
Activity [19]: 2.81
Activity [20]: 3.32
Activity [21]: 100%
Activity [22]: 83%
Activity [23]: 92%
Activity [24]: 58%
EC50 [25]: > 100 µM
EC50 [26]: > 300 µM
EC50 [27]: > 300 µM
EC50 [28]: > 300 µM
EC50 [29]: > 300 µM
